From ChEMBL document CHEMBL3132745, “Synthesis and Antimicrobial Activities of His(2-aryl)-Arg and Trp-His(2-aryl) Classes of Dipeptidomimetics” (Medchemcomm, 2014)
Converted amounts (≈) assume the structure as drawn. The source made the active and inactive calls. Residues, ends and D or L forms follow the SMILES beside them. *: point of attachment. NHBn = c1ccc(CN*)cc1

Assays:
[1] = Selectivity index, ratio of cytotoxicity against human SKOV3 cells to IC50 for Cryptococcus neoformans ATCC 90113; format: toxicity, cell-based, SK-OV-3; conditions: read-out: Selectivity Index
Aspergillus fumigatus = test: Antifungal activity against Aspergillus fumigatus assessed as growth inhibition; format: functional, organism-based
Pichia kudriavzevii = test: Antifungal activity against Candida krusei assessed as growth inhibition; format: functional, organism-based
KB = test: Cytotoxicity against human KB cells assessed as cell viability after 48 hrs by neutral red uptake assay; format: cell-based
Outline: (§1)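 Neutral red uptake assay on human cancer lines (SK-MEL, KB, BT-549, SK-OV-3) and noncancerous mammalian cells (VERO, LLC-PK1). Highest tested concentration was 10 µg/mL.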

Nakaseomyces glabratus = test: Antifungal activity against Candida glabrata assessed as growth inhibition; format: functional, organism-based
[2] = Selectivity index, ratio of cytotoxicity against african green monkey Vero cells to IC50 for Cryptococcus neoformans ATCC 90113; format: toxicity, cell-based; conditions: read-out: Selectivity Index
Escherichia coli = test: Antibacterial activity against Escherichia coli ATCC 35218 assessed as growth inhibition after 16-20 hrs by CLSI method; format: functional, organism-based
Vero = test: Cytotoxicity against african green monkey Vero cells assessed as cell viability after 48 hrs by neutral red uptake assay; format: cell-based; conditions: chlorocebus sabaeus; outline: as §1
SK-OV-3 = test: Cytotoxicity against human SKOV3 cells assessed as cell viability after 48 hrs by neutral red uptake assay; format: cell-based; conditions: sk-ov-3, 48 h; outline: as §1
SK-MEL = test: Cytotoxicity against human SK-MEL cells assessed as cell viability after 48 hrs by neutral red uptake assay; format: cell-based; outline: as §1
[3] = Selectivity index, ratio of cytotoxicity against human BT549 cells to IC50 for Cryptococcus neoformans ATCC 90113; format: toxicity, cell-based, BT-549; conditions: read-out: Selectivity Index
LLC-PK1 = test: Cytotoxicity against pig LLC-PK1 cells assessed as cell viability after 48 hrs by neutral red uptake assay; format: cell-based, Sus scrofa; conditions: llc-pk1, 48 h; outline: as §1
[4] = Selectivity index, ratio of cytotoxicity against human KB cells to IC50 for Cryptococcus neoformans ATCC 90113; format: toxicity, cell-based; conditions: read-out: Selectivity Index
[5] = Selectivity index, ratio of cytotoxicity against human SK-MEL cells to IC50 for Cryptococcus neoformans ATCC 90113; format: toxicity, cell-based; conditions: read-out: Selectivity Index
Candida albicans = test: Antifungal activity against Candida albicans assessed as growth inhibition; format: functional, organism-based
Cryptococcus neoformans = test: Antifungal activity against Cryptococcus neoformans ATCC 90113 assessed as growth inhibition after 70-74 hrs by CLSI method; format: functional, organism-based
[6] = Selectivity index, ratio of cytotoxicity against pig LLC-PK1 cells to IC50 for Cryptococcus neoformans ATCC 90113; format: toxicity, cell-based; conditions: read-out: Selectivity Index
BT-549 = test: Cytotoxicity against human BT549 cells assessed as cell viability after 48 hrs by neutral red uptake assay; format: cell-based; conditions: bt-549, 48 h; outline: as §1
Staphylococcus aureus [7] = test: Antibacterial activity against methicillin-resistant Staphylococcus aureus ATCC 33591 assessed as growth inhibition after 16-20 hrs by CLSI method; format: functional, organism-based
Staphylococcus aureus [8] = test: Antibacterial activity against Staphylococcus aureus ATCC 29213 assessed as growth inhibition after 16-20 hrs by CLSI method; format: functional, organism-based
[9] = Cryptococcus neoformans, ATCC 90113
[10] = Cryptococcus neoformans, ATCC 90113, read-out: IC50

SMILES | selectivity ratio [1] | growth inhibition (GI) (Aspergillus fumigatus) | growth inhibition (GI) (Pichia kudriavzevii) | Activity (KB) | growth inhibition (GI) (Nakaseomyces glabratus) | selectivity ratio [2] | growth inhibition (GI) (Escherichia coli) | Activity (Vero) | Activity (SK-OV-3) | Activity (SK-MEL) | selectivity ratio [3] | Activity (LLC-PK1) | selectivity ratio [4] | selectivity ratio [5] | growth inhibition (GI) (Candida albicans) | MIC (Cryptococcus neoformans; [9]) | IC50 (Cryptococcus neoformans; [10]) | Activity (BT-549) | MFC (Cryptococcus neoformans) | MIC (Cryptococcus neoformans) | other results
COC(=O)[C@H](Cc1c[nH]c(-c2ccccc2)n1)NC(=O)[C@@H](N)Cc1c[nH]c2ccccc12 | > 1.3 | inactive | inactive | > 10 µg/mL | inactive | > 1.3 | inactive | > 10 µg/mL | > 10 µg/mL | > 10 µg/mL | > 1.3 | > 10 µg/mL | > 1.3 | > 1.3 | inactive | 20 µg/mL (≈ 46.4 µM) | 7.97 µg/mL (≈ 18.5 µM) | > 10 µg/mL | – | – | MFC (Cryptococcus neoformans; [9]): 20 µg/mL (≈ 46.4 µM); selectivity ratio [6]: > 1.3
COC(=O)[C@H](CCCNC(=N)N)NC(=O)[C@H](Cc1c[nH]c(-c2ccc(-c3ccccc3)cc2)n1)NC(=O)OC(C)(C)C | > 2 | inactive | inactive | > 10 µg/mL | inactive | > 2 | inactive | > 10 µg/mL | > 10 µg/mL | > 10 µg/mL | > 2 | > 10 µg/mL | > 2 | > 2 | inactive | 10 µg/mL (≈ 17.3 µM) | 4.91 µg/mL (≈ 8.5 µM) | > 10 µg/mL | – | – | MFC (Cryptococcus neoformans; [9]): 10 µg/mL (≈ 17.3 µM); selectivity ratio [6]: > 2
COC(=O)[C@H](Cc1c[nH]c(-c2ccc(-c3ccccc3)cc2)n1)NC(=O)[C@H](Cc1c[nH]c2ccccc12)NC(=O)OC(C)(C)C | – | inactive | inactive | > 10 µg/mL | inactive | – | inactive | > 10 µg/mL | > 10 µg/mL | > 10 µg/mL | – | > 10 µg/mL | – | – | inactive | – | – | > 10 µg/mL | inactive | inactive | IC50 (Staphylococcus aureus [7]): Not Active; MBC (Staphylococcus aureus [7]): inactive; MIC (Staphylococcus aureus [7]): inactive; IC50 (Staphylococcus aureus [8]): 19 µg/mL (≈ 31.2 µM); MBC (Staphylococcus aureus [8]): inactive; MIC (Staphylococcus aureus [8]): inactive; IC50 (Cryptococcus neoformans): Not Active
Cc1ccc(-c2nc(C[C@H](N)C(=O)N[C@@H](CCCNC(=N)N)C(=O)NCc3ccccc3)c[nH]2)cc1 | > 4.7 | inactive | inactive | > 10 µg/mL | inactive | > 4.7 | inactive | > 10 µg/mL | > 10 µg/mL | > 10 µg/mL | > 4.7 | > 10 µg/mL | > 4.7 | > 4.7 | inactive | 2.5 µg/mL (≈ 5.1 µM) | 2.11 µg/mL (≈ 4.3 µM) | > 10 µg/mL | – | – | MFC (Cryptococcus neoformans; [9]): 2.5 µg/mL (≈ 5.1 µM); selectivity ratio [6]: > 4.7
N[C@@H](Cc1c[nH]c2ccccc12)C(=O)N[C@@H](Cc1c[nH]c(-c2ccccc2)n1)C(=O)NCc1ccccc1 | > 4.9 | inactive | inactive | > 10 µg/mL | inactive | > 4.9 | inactive | > 10 µg/mL | > 10 µg/mL | > 10 µg/mL | > 4.9 | > 10 µg/mL | > 4.9 | > 4.9 | inactive | 5 µg/mL (≈ 9.87 µM) | 2.04 µg/mL (≈ 4.03 µM) | > 10 µg/mL | – | – | MFC (Cryptococcus neoformans; [9]): 5 µg/mL (≈ 9.87 µM); selectivity ratio [6]: > 4.9
Cc1ccc(-c2nc(C[C@H](NC(=O)[C@@H](N)Cc3c[nH]c4ccccc34)C(=O)NCc3ccccc3)c[nH]2)cc1 | > 1.3 | inactive | inactive | > 10 µg/mL | inactive | > 1.3 | inactive | > 10 µg/mL | > 10 µg/mL | > 10 µg/mL | > 1.3 | > 10 µg/mL | > 1.3 | > 1.3 | inactive | 20 µg/mL (≈ 38.4 µM) | 7.84 µg/mL (≈ 15.1 µM) | > 10 µg/mL | – | – | selectivity ratio [6]: > 1.3
COC(=O)[C@H](Cc1c[nH]c(-c2ccc(C(C)(C)C)cc2)n1)NC(=O)[C@H](Cc1c[nH]c2ccccc12)NC(=O)OC(C)(C)C | – | inactive | inactive | > 10 µg/mL | inactive | – | inactive | > 10 µg/mL | > 10 µg/mL | > 10 µg/mL | – | > 10 µg/mL | – | – | inactive | – | 18.7 µg/mL (≈ 31.8 µM) | > 10 µg/mL | inactive | inactive | IC50 (Staphylococcus aureus [7]): Not Active; MBC (Staphylococcus aureus [7]): inactive; MIC (Staphylococcus aureus [7]): inactive; IC50 (Staphylococcus aureus [8]): 15.1 µg/mL (≈ 25.6 µM); MBC (Staphylococcus aureus [8]): inactive; MIC (Staphylococcus aureus [8]): inactive
CC(C)(C)OC(=O)N[C@@H](Cc1c[nH]c2ccccc12)C(=O)N[C@@H](Cc1c[nH]c(-c2ccc(C(C)(C)C)cc2)n1)C(=O)NCc1ccccc1 | – | inactive | inactive | > 10 µg/mL | inactive | – | inactive | > 10 µg/mL | > 10 µg/mL | > 10 µg/mL | – | > 10 µg/mL | – | – | inactive | – | – | > 10 µg/mL | inactive | inactive | IC50 (Staphylococcus aureus [7]): Not Active; MBC (Staphylococcus aureus [7]): inactive; MIC (Staphylococcus aureus [7]): inactive; IC50 (Staphylococcus aureus [8]): 10.2 µg/mL (≈ 15.3 µM); MBC (Staphylococcus aureus [8]): inactive; MIC (Staphylococcus aureus [8]): inactive; IC50 (Cryptococcus neoformans): Not Active
Cc1ccc(-c2nc(C[C@H](NC(=O)[C@H](Cc3c[nH]c4ccccc34)NC(=O)OC(C)(C)C)C(=O)NCc3ccccc3)c[nH]2)cc1 | – | inactive | inactive | > 10 µg/mL | inactive | – | inactive | > 10 µg/mL | > 10 µg/mL | > 10 µg/mL | – | > 10 µg/mL | – | – | inactive | – | – | > 10 µg/mL | inactive | inactive | IC50 (Cryptococcus neoformans): Not Active
N=C(N)NCCC[C@H](NC(=O)[C@@H](N)Cc1c[nH]cn1)C(=O)NCc1ccccc1 (H-His-Arg-NHBn) | – | inactive | inactive | > 10 µg/mL | inactive | – | inactive | > 10 µg/mL | > 10 µg/mL | > 10 µg/mL | – | > 10 µg/mL | – | – | inactive | – | – | > 10 µg/mL | inactive | inactive | IC50 (Cryptococcus neoformans): Not Active
COC(=O)[C@H](CCCNC(=N)N)NC(=O)[C@H](Cc1c[nH]c(-c2ccc(C)cc2)n1)NC(=O)OC(C)(C)C | – | inactive | inactive | > 10 µg/mL | inactive | – | inactive | > 10 µg/mL | > 10 µg/mL | > 10 µg/mL | – | > 10 µg/mL | – | – | inactive | – | 16.9 µg/mL (≈ 32.9 µM) | > 10 µg/mL | inactive | inactive | –
